# Results from ChEMBL document CHEMBL3352814, “Design, synthesis and biological evaluation of biphenylamide derivatives as Hsp90 C-terminal inhibitors” (Eur J Med Chem, 2015).
# Test system: not listed separately
# Experiment: Antiproliferative activity against human SKBR3 cells after 72 hrs by MTS/PMS assay
# Assay type: functional, cell-based
# Conditions: SK-BR-3, 72 h
# How it was run: (§1)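 Cells kept in 1:1 Advanced DMEM/F12 with non-essential amino acids, 2 mM L-glutamine, penicillin/streptomycin and 10% FBS at 37 °C, 5% CO2. Seeded 2000 cells/well, attached overnight, then given compound at varying concentrations in DMSO (1% final) for 72 h. Viable cells read by MTS/PMS. Normalised to 1% DMSO wells as 100% proliferation. IC50 from separate experiments run in triplicate.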
row,SMILES,IC50 [nM]
1,COc1cccc(-c2cc(C(=O)Nc3ccc(-c4ccc(OC5CCN(C)CC5)nc4)cc3)ccc2OC)c1,1670
2,COc1ccc(-c2cc(C(=O)Nc3ccc(-c4ccc(OC5CCN(C)CC5)cc4)cc3)ccc2OC)cc1,630
3,CN1CCC(Oc2ccc(-c3ccc(NC(=O)c4ccccc4)cc3)cc2)CC1,4130
4,Cc1ccc(C(=O)Nc2ccc(-c3ccc(OC4CCN(C)CC4)cc3)cc2)cc1Br,2800
5,Cc1cc(C(=O)Nc2ccc(-c3ccc(OC4CCN(C)CC4)cc3)cc2)ccc1Cl,1110
6,COc1cccc(-c2cc(C(=O)Nc3ccc(-c4ccc(OC5CCN(C)CC5)cc4)c(NC(C)=O)c3)ccc2OC)c1,2520
7,COc1cccc(-c2cc(C(=O)Nc3ccc(-c4ccc(OC5CCN(C)CC5)cc4)c(Cl)c3)ccc2OC)c1,2210
8,COc1cccc(-c2cc(C(=O)Nc3ccc(-c4ccc(OC5CCN(C)CC5)c(N)c4)cc3)ccc2OC)c1,2230
9,COc1cccc(-c2cc(C(=O)Nc3ccc(-c4ccc(OC5CCN(C)CC5)c(OC)c4)cc3)ccc2OC)c1,680
10,COc1cccc(-c2cc(C(=O)Nc3ccc(-c4ccc(OC5CCN(C)CC5)c(Cl)c4)cc3)ccc2OC)c1,1840
11,COc1cccc(-c2cc(C(=O)Nc3ccc(-c4ccc(OC5CCN(C)CC5)cc4)cc3N)ccc2OC)c1,3210
12,COc1ccc(C(=O)Nc2ccc(-c3ccc(OC4CCN(C)CC4)cc3)cc2)cc1-c1ccc(Cl)cc1,1060
13,Cc1ccc(C(=O)Nc2ccc(-c3ccc(OC4CCN(C)CC4)cc3)cc2)cc1,980
14,COc1cccc(-c2cc(C(=O)Nc3ccc(-c4ccc(OC5CCN(C)CC5)cc4)c([N+](=O)[O-])c3)ccc2OC)c1,2480
15,CN1CCC(Oc2ccc(-c3ccc(NC(=O)c4ccc5ncccc5c4)cc3)cc2)CC1,1310
16,COc1cccc(-c2cc(C(=O)Nc3ccc(-c4ccc(OC5CCN(C)CC5)cc4N)cc3)ccc2OC)c1,2130
17,CN1CCC(Oc2ccc(-c3ccc(NC(=O)c4ccccc4-c4ccccc4)cc3)cc2)CC1,6260
18,COc1cccc(-c2cc(C(=O)Nc3ccc(-c4ccc(OC5CCN(C)CC5)cc4C)cc3)ccc2OC)c1,1180
19,CN1CCC(Oc2ccc(-c3ccc(NC(=O)c4cc5ccccc5s4)cc3)cc2)CC1,1320
20,COc1cccc(-c2cc(C(=O)Nc3ccc(-c4ccc(OC5CCN(C)CC5)c(NC(C)=O)c4)cc3)ccc2OC)c1,2660
21,COc1cccc(-c2cc(C(=O)Nc3ccc(-c4ccc(OC5CCN(C)CC5)cc4)cc3[N+](=O)[O-])ccc2OC)c1,3400
22,COc1cccc(-c2cc(C(=O)Nc3ccc(-c4ccc(OC5CCN(C)CC5)c(C)c4)cc3)ccc2OC)c1,830
23,COc1cccc(-c2cc(C(=O)Nc3ccc(-c4ccc(OC5CCN(C)CC5)cc4[N+](=O)[O-])cc3)ccc2OC)c1,1180
24,COc1ccc(C(=O)Nc2ccc(-c3ccc(OC4CCN(C)CC4)cc3)cc2)cc1-c1cccc(NC(C)=O)c1,3370
25,COc1cccc(-c2cc(C(=O)Nc3ccc(-c4ccc(OC5CCN(C)CC5)cc4NC(C)=O)cc3)ccc2OC)c1,3390
26,COc1cccc(-c2cc(C(=O)Nc3ccc(-c4ccc(OC5CCN(C)CC5)cc4)c(OC)c3)ccc2OC)c1,900

row,SMILES,IC50 [nM]
1,CN1CCC(Oc2ccc(-c3ccc(NC(=O)c4ccc(-c5ccccc5)cc4)cc3)cc2)CC1,4590
2,CN1CCC(Oc2ccc(-c3ccc(NC(=O)c4ccc(Cl)cc4Cl)cc3)cc2)CC1,800
3,COc1cccc(-c2cc(C(=O)Nc3ccc(-c4ccc(OC5CCN(C)CC5)cc4)cc3NC(C)=O)ccc2OC)c1,3510
4,CC(=O)Oc1ccc(C(=O)Nc2cccc(-c3ccc(OC4CCN(C)CC4)cc3)c2)cc1CC=C(C)C,3470
5,COc1ccc(C(=O)Nc2ccc(-c3ccc(OC4CCN(C)CC4)cc3)cc2)cc1-c1cccc(N)c1,1520
6,COc1cccc(-c2cc(C(=O)Nc3ccc(-c4ccc(OC5CCN(C)CC5)cc4)cc3OC)ccc2OC)c1,3920
7,COc1ccc(C(=O)Nc2ccc(-c3ccc(OC4CCN(C)CC4)cc3)cc2)cc1-c1cccc(O)c1,1560
8,COc1ccc(C(=O)Nc2ccc(-c3ccc(OC4CCN(C)CC4)cc3)cc2)cc1-c1cccc(OC(C)=O)c1,270
9,COc1cccc(-c2cc(C(=O)Nc3ccc(-c4ccc(OC5CCN(C)CC5)cc4)c(C)c3)ccc2OC)c1,970
10,CN1CCC(Oc2ccc(-c3ccc(NC(=O)c4cc(Cl)cc(Cl)c4)cc3)cc2)CC1,810
11,COc1ccc(C(=O)Nc2ccc(-c3ccc(OC4CCN(C)CC4)cc3)cc2)cc1-c1cccc([N+](=O)[O-])c1,400
12,COc1cccc(-c2cc(C(=O)Nc3ccc(-c4ccc(OC5CCN(C)CC5)cc4)nc3)ccc2OC)c1,1210
13,Cc1ccc(C(=O)Nc2ccc(-c3ccc(OC4CCN(C)CC4)cc3)cc2)cc1I,930
14,COc1cccc(C(=O)Nc2ccc(-c3ccc(OC4CCN(C)CC4)cc3)cc2)c1,2870
15,COc1cccc(-c2cc(C(=O)Nc3ccc(-c4ccc(OC5CCN(C)CC5)cc4)c(N)c3)ccc2OC)c1,3900
16,CN1CCC(Oc2ccc(-c3ccc(NC(=O)c4cccc(Cl)c4)cc3)cc2)CC1,1940
17,COc1cccc(-c2cc(C(=O)Nc3ccc(-c4ccc(OC5CCN(C)CC5)cc4Cl)cc3)ccc2OC)c1,1280
18,COc1cccc(-c2cc(C(=O)Nc3cccc(-c4ccc(OC5CCN(C)CC5)cc4)c3)ccc2OC)c1,3650
19,Cc1ccc(C(=O)Nc2ccc(-c3ccc(OC4CCN(C)CC4)cc3)cc2)cc1Cl,1960
20,CC(=O)Oc1ccc(C(=O)Nc2ccc(-c3ccc(OC4CCN(C)CC4)cc3)cc2)cc1CC=C(C)C,1820
21,COc1cccc(-c2cc(C(=O)Nc3ccc(-c4ccc(OC5CCN(C)CC5)cc4OC)cc3)ccc2OC)c1,1410
22,COc1cccc(-c2cc(C(=O)Nc3ccc(-c4ccc(OC5CCN(C)CC5)cc4)cc3C)ccc2OC)c1,2470
23,COc1cccc(-c2cc(C(=O)Nc3ccc(-c4ccc(OC5CCN(C)CC5)cc4)cc3Cl)ccc2OC)c1,4290
24,COc1cccc(-c2cc(C(=O)Nc3ccc(-c4ccc(OC5CCN(C)CC5)cn4)cc3)ccc2OC)c1,1910
25,COc1cccc(-c2cc(C(=O)Nc3ccc(-c4ccc(OC5CCN(C)CC5)c([N+](=O)[O-])c4)cc3)ccc2OC)c1,2070

# Test system: MCF7
# Experiment: Antiproliferative activity against human MCF7 cells after 72 hrs by MTS/PMS assay
# Assay type: functional, cell-based
# Conditions: MCF7, 72 h
# How it was run: as §1
row,SMILES,IC50 [nM]
1,COc1cccc(-c2cc(C(=O)Nc3ccc(-c4ccc(OC5CCN(C)CC5)nc4)cc3)ccc2OC)c1,1560
2,COc1cccc(-c2cc(C(=O)Nc3ccc(-c4ccc(OC5CCN(C)CC5)cc4)c(NC(C)=O)c3)ccc2OC)c1,4660
3,COc1cccc(-c2cc(C(=O)Nc3ccc(-c4ccc(OC5CCN(C)CC5)c(N)c4)cc3)ccc2OC)c1,5950
4,COc1cccc(-c2cc(C(=O)Nc3ccc(-c4ccc(OC5CCN(C)CC5)c(OC)c4)cc3)ccc2OC)c1,1320
5,COc1cccc(-c2cc(C(=O)Nc3ccc(-c4ccc(OC5CCN(C)CC5)cc4)cc3N)ccc2OC)c1,2250
6,COc1cccc(-c2cc(C(=O)Nc3ccc(-c4ccc(OC5CCN(C)CC5)cc4)c([N+](=O)[O-])c3)ccc2OC)c1,3320
7,COc1cccc(-c2cc(C(=O)Nc3ccc(-c4ccc(OC5CCN(C)CC5)cc4N)cc3)ccc2OC)c1,1760
8,COc1cccc(-c2cc(C(=O)Nc3ccc(-c4ccc(OC5CCN(C)CC5)c(NC(C)=O)c4)cc3)ccc2OC)c1,1840
9,COc1cccc(-c2cc(C(=O)Nc3ccc(-c4ccc(OC5CCN(C)CC5)cc4)cc3[N+](=O)[O-])ccc2OC)c1,1150
10,COc1cccc(-c2cc(C(=O)Nc3ccc(-c4ccc(OC5CCN(C)CC5)cc4[N+](=O)[O-])cc3)ccc2OC)c1,1300
11,COc1cccc(-c2cc(C(=O)Nc3ccc(-c4ccc(OC5CCN(C)CC5)cc4NC(C)=O)cc3)ccc2OC)c1,1360
12,COc1cccc(-c2cc(C(=O)Nc3ccc(-c4ccc(OC5CCN(C)CC5)cc4)c(OC)c3)ccc2OC)c1,1500
13,COc1cccc(-c2cc(C(=O)Nc3ccc(-c4ccc(OC5CCN(C)CC5)cc4)cc3NC(C)=O)ccc2OC)c1,1660
14,CC(=O)Oc1ccc(C(=O)Nc2cccc(-c3ccc(OC4CCN(C)CC4)cc3)c2)cc1CC=C(C)C,2710
15,COc1cccc(-c2cc(C(=O)Nc3ccc(-c4ccc(OC5CCN(C)CC5)cc4)cc3OC)ccc2OC)c1,1220
16,COc1cccc(-c2cc(C(=O)Nc3ccc(-c4ccc(OC5CCN(C)CC5)cc4)nc3)ccc2OC)c1,1020
17,COc1cccc(-c2cc(C(=O)Nc3ccc(-c4ccc(OC5CCN(C)CC5)cc4)c(N)c3)ccc2OC)c1,2070
18,COc1cccc(-c2cc(C(=O)Nc3cccc(-c4ccc(OC5CCN(C)CC5)cc4)c3)ccc2OC)c1,1250
19,COc1cccc(-c2cc(C(=O)Nc3ccc(-c4ccc(OC5CCN(C)CC5)cc4OC)cc3)ccc2OC)c1,1350
20,COc1cccc(-c2cc(C(=O)Nc3ccc(-c4ccc(OC5CCN(C)CC5)cc4)cc3C)ccc2OC)c1,1430
21,COc1cccc(-c2cc(C(=O)Nc3ccc(-c4ccc(OC5CCN(C)CC5)cn4)cc3)ccc2OC)c1,1300
22,COc1cccc(-c2cc(C(=O)Nc3ccc(-c4ccc(OC5CCN(C)CC5)c([N+](=O)[O-])c4)cc3)ccc2OC)c1,1230

# Other lines, results leading:
row,IC50 [nM],SMILES
1,790,COc1ccc(-c2cc(C(=O)Nc3ccc(-c4ccc(OC5CCN(C)CC5)cc4)cc3)ccc2OC)cc1
2,3950,CN1CCC(Oc2ccc(-c3ccc(NC(=O)c4ccccc4)cc3)cc2)CC1
3,3350,Cc1ccc(C(=O)Nc2ccc(-c3ccc(OC4CCN(C)CC4)cc3)cc2)cc1Br
4,1030,Cc1cc(C(=O)Nc2ccc(-c3ccc(OC4CCN(C)CC4)cc3)cc2)ccc1Cl
5,3440,COc1cccc(-c2cc(C(=O)Nc3ccc(-c4ccc(OC5CCN(C)CC5)cc4)c(Cl)c3)ccc2OC)c1
6,1480,COc1cccc(-c2cc(C(=O)Nc3ccc(-c4ccc(OC5CCN(C)CC5)c(Cl)c4)cc3)ccc2OC)c1
7,820,COc1ccc(C(=O)Nc2ccc(-c3ccc(OC4CCN(C)CC4)cc3)cc2)cc1-c1ccc(Cl)cc1
8,1270,Cc1ccc(C(=O)Nc2ccc(-c3ccc(OC4CCN(C)CC4)cc3)cc2)cc1
9,2070,CN1CCC(Oc2ccc(-c3ccc(NC(=O)c4ccc5ncccc5c4)cc3)cc2)CC1
10,6670,CN1CCC(Oc2ccc(-c3ccc(NC(=O)c4ccccc4-c4ccccc4)cc3)cc2)CC1
11,1210,COc1cccc(-c2cc(C(=O)Nc3ccc(-c4ccc(OC5CCN(C)CC5)cc4C)cc3)ccc2OC)c1
12,2010,CN1CCC(Oc2ccc(-c3ccc(NC(=O)c4cc5ccccc5s4)cc3)cc2)CC1
13,1690,COc1cccc(-c2cc(C(=O)Nc3ccc(-c4ccc(OC5CCN(C)CC5)c(C)c4)cc3)ccc2OC)c1
14,1430,COc1ccc(C(=O)Nc2ccc(-c3ccc(OC4CCN(C)CC4)cc3)cc2)cc1-c1cccc(NC(C)=O)c1
15,4440,CN1CCC(Oc2ccc(-c3ccc(NC(=O)c4ccc(-c5ccccc5)cc4)cc3)cc2)CC1
16,1370,CN1CCC(Oc2ccc(-c3ccc(NC(=O)c4ccc(Cl)cc4Cl)cc3)cc2)CC1
17,1670,COc1ccc(C(=O)Nc2ccc(-c3ccc(OC4CCN(C)CC4)cc3)cc2)cc1-c1cccc(N)c1
18,1080,COc1ccc(C(=O)Nc2ccc(-c3ccc(OC4CCN(C)CC4)cc3)cc2)cc1-c1cccc(O)c1
19,620,COc1ccc(C(=O)Nc2ccc(-c3ccc(OC4CCN(C)CC4)cc3)cc2)cc1-c1cccc(OC(C)=O)c1
20,1570,COc1cccc(-c2cc(C(=O)Nc3ccc(-c4ccc(OC5CCN(C)CC5)cc4)c(C)c3)ccc2OC)c1
21,1680,CN1CCC(Oc2ccc(-c3ccc(NC(=O)c4cc(Cl)cc(Cl)c4)cc3)cc2)CC1
22,1090,COc1ccc(C(=O)Nc2ccc(-c3ccc(OC4CCN(C)CC4)cc3)cc2)cc1-c1cccc([N+](=O)[O-])c1
23,1170,Cc1ccc(C(=O)Nc2ccc(-c3ccc(OC4CCN(C)CC4)cc3)cc2)cc1I
24,5310,COc1cccc(C(=O)Nc2ccc(-c3ccc(OC4CCN(C)CC4)cc3)cc2)c1
25,2830,CN1CCC(Oc2ccc(-c3ccc(NC(=O)c4cccc(Cl)c4)cc3)cc2)CC1
26,1480,COc1cccc(-c2cc(C(=O)Nc3ccc(-c4ccc(OC5CCN(C)CC5)cc4Cl)cc3)ccc2OC)c1
27,2280,Cc1ccc(C(=O)Nc2ccc(-c3ccc(OC4CCN(C)CC4)cc3)cc2)cc1Cl
28,1370,CC(=O)Oc1ccc(C(=O)Nc2ccc(-c3ccc(OC4CCN(C)CC4)cc3)cc2)cc1CC=C(C)C
29,1800,COc1cccc(-c2cc(C(=O)Nc3ccc(-c4ccc(OC5CCN(C)CC5)cc4)cc3Cl)ccc2OC)c1
